Assay results pooled from the literature.
Protocols differ between the studies behind these lines.
Cell line: HeLa
Observed: cell growth or viability

| SMILES | assay | setting | IC50 |
| --- | --- | --- | --- |
| CCCC#CC#CCCC | MTT | 24 h | 105 mg/L |
| COc1cc(C)cc2oc(-c3ccc(C(F)(F)F)cc3)cc(=O)c12 | MTT | 48 h | > 100 µM |
| NCCOc1cc(C(=O)Nc2cc(OCCN3CCCC3)c3ccccc3n2)nc(C(=O)Nc2cc(OCCN3CCCC3)c3ccccc3n2)c1 | ATP luminescence | 72 h | 0.3 µM |
| COc1cccc(-c2cccc(NC(=O)CCc3cccc4c3B(O)OC4)c2)c1 | ATP luminescence | 72 h | 1.05 µM |
| CC(C)(C)OCC1NC(=O)C(C(=O)NC(C(=O)NC2C(=O)N3C2SC(C)(C)C3C(=O)O)c2ccccc2)=C1O (centres unmarked) | ATP luminescence | 48 h | 106 mg/L |
| CC(=O)O[C@H](C)C(=O)CCCCCCC(=O)Nc1ccccc1 | XTT | – | > 50 µM |
| COc1cc(OC)c2c(=O)cc(-c3ccc(Br)cc3)oc2c1 | MTT | 48 h | 85.8 µM |
| COc1ccccc1C(=O)c1cc2c(-c3ccccc3)c(OC)ccc2o1 | – | – | > 50 µM |
| C[C@H](O)C(=O)CCCCCCC(=O)Nc1cccc(-c2cn(-c3ccccc3)nn2)c1 | XTT | – | 115 µM |
| COc1ccnc(-c2cc(OC)ccn2)c1 | MTT | 48 h | > 50 µM |
| COc1ccc(C(=O)c2cc3c(-c4ccccc4)c(O)ccc3o2)cc1 | – | – | 0.51 µM |
| CC1(C)SC2C(NC(=O)C(NC(=O)C3=C(O)C(Cc4ccc(O)cc4)NC3=O)c3ccccc3)C(=O)N2C1C(=O)O (centres unmarked) | ATP luminescence | 48 h | 93.5 mg/L |
| O=c1[nH]cc(F)c(=O)[nH]1 | – | 72 h | 0.54 µM |
| C#CCOc1ccc(C(=O)c2cccc(NC(=O)CCc3cccc4c3B(O)OC4)c2)cc1 | ATP luminescence | 72 h | 1.33 µM |
| CC1(C)S[C@@H]2[C@H](NC(=O)C(C(=O)O)c3ccccc3)C(=O)N2[C@H]1C(=O)O (some centres unmarked) | ATP luminescence | 48 h | 76.2 mg/L |
| COc1ccc(C(=O)O[C@@H]2CN3Cc4c(cc5c(c4OC)OCO5)[C@@]24C=C[C@H](OC)C[C@@H]34)cc1 | WST-1 | 48 h | > 10 µM |
| CC1NC(=O)C(C(=O)NC(C(=O)NC2C(=O)N3C2SC(C)(C)C3C(=O)O)c2ccccc2)=C1O (centres unmarked) | ATP luminescence | 48 h | 106 mg/L |
| O=C(Nc1cc(OCCN2CCCC2)c2ccccc2n1)c1cc(OCCN2CCCC2)cc(C(=O)Nc2cc(OCCN3CCCC3)c3ccccc3n2)n1 | ATP luminescence | 72 h | 2.3 µM |
| CC1(C)SC2C(NC(=O)C(NC(=O)C3=C(O)CN(c4ccccc4)C3=O)c3ccccc3)C(=O)N2C1C(=O)O (centres unmarked) | ATP luminescence | 48 h | 87 mg/L |
| COc1cc(C)c(-c2c(C)cc(OC)c3c(=O)cc(-c4cccc(Br)c4)oc23)c2oc(-c3cccc(Br)c3)cc(=O)c12 | MTT | 48 h | > 100 µM |
| O=C(/C=C/c1cccc2c1B(O)OC2)Nc1ccccc1 | ATP luminescence | 72 h | > 31.6 µM |
| COc1c2c(cc3c1OCO3)[C@]13C=C[C@H](OC)C[C@H]1N(C2)C[C@H]3OC(=O)c1cccc(C)c1 | WST-1 | 48 h | > 10 µM |

| SMILES | assay | setting | IC50 |
| --- | --- | --- | --- |
| COc1cc(OC)c2c(=O)cc(-c3ccc(Br)cc3)oc2c1-c1c(OC)cc(OC)c2c(=O)cc(-c3ccc(Br)cc3)oc12 | MTT | 48 h | 96.1 µM |
| COc1cccc2c1C(=O)c1c(O)c3c(c(O)c1C2=O)C[C@@](O)(C(=O)CO)C[C@@H]3O[C@H]1C[C@H](N)[C@H](O)[C@H](C)O1 | MTT | 24 h | 1.2 µM |
| COc1ccc(OC)c(-c2c(C(=O)c3cc(OC)c(OC)c(OC)c3)sc3ccccc23)c1 | MTT | 72 h | > 10 µM |
| C(C#CCC1CCCCC1)#CCC1CCCCC1 | MTT | 24 h | 117 mg/L |
| Cc1ccc2c(Cl)cc(Cl)c(O)c2n1 | MTT | 48 h | > 100 µM |
| COc1ccc(-c2cc(=O)c3c(OC)cc(C)c(-c4c(C)cc(OC)c5c(=O)cc(-c6ccc(OC)cc6)oc45)c3o2)cc1 | MTT | 48 h | 41.4 µM |
| NCCOc1cc(NC(=O)c2cc(OCc3c[nH]nn3)cc(C(=O)Nc3cc(OCCN)c4ccccc4n3)n2)nc2ccccc12 | ATP luminescence | 72 h | 7.7 µM |
| CC(=O)O[C@H]1C(=O)[C@@]2(C)[C@H]([C@H](OC(=O)c3ccccc3)[C@]3(O)C[C@H](OC(=O)[C@H](O)[C@@H](NC(=O)c4ccccc4)c4ccccc4)C(C)=C1C3(C)C)[C@]1(OC(C)=O)CO[C@@H]1C[C@@H]2O | MTT | 72 h | < 2 µM |
| COc1cccc2c1C(=O)c1c(O)c3c(c(O)c1C2=O)C[C@@](O)(C(=O)CO)C[C@@H]3O[C@H]1C[C@H](N)[C@H](O)[C@H](C)O1 | MTT | 48 h | 0.18 µM |
| CC1(C)SC2C(NC(=O)C(NC(=O)C3=C(O)C4(CC4)NC3=O)c3ccccc3)C(=O)N2C1C(=O)O (centres unmarked) | ATP luminescence | 48 h | 103 mg/L |
| COc1cc(C)cc2oc(-c3ccc(N(C)C)cc3)cc(=O)c12 | MTT | 48 h | 24.2 µM |
| CCOC(=O)C#CC#CC(=O)OCC | MTT | 24 h | 13.2 mg/L |
| NCCOc1cc(NC(=O)c2cccc(C(=O)Nc3cc(OCCN)c4ccccc4n3)n2)nc2ccccc12 | ATP luminescence | 72 h | 1.2 µM |
| COc1cc(C)cc2oc(-c3ccccc3)cc(=O)c12 | MTT | 48 h | 82.5 µM |
| NCCOc1cc(C(=O)Nc2cc(OCCN)c3ccccc3n2)nc(C(=O)Nc2cc(OCCN)c3ccccc3n2)c1 | ATP luminescence | 72 h | 2.5 µM |
| c1ccc(-c2ccccn2)nc1 | MTT | 48 h | > 50 µM |
| Nc1ccc(C#CC#Cc2ccc(N)cc2)cc1 | MTT | 24 h | 91.2 mg/L |
| NCCCOc1cc(NC(=O)c2cc(OCCN)cc(C(=O)Nc3cc(OCCCN)c4ccccc4n3)n2)nc2ccccc12 | ATP luminescence | 72 h | 13.7 µM |
| COc1cc(OC)c2c(=O)cc(-c3ccc(C(F)(F)F)cc3)oc2c1 | MTT | 48 h | > 100 µM |
| COC(=O)CN=c1scc(-c2ccccc2)n1-c1ccccc1OC | MTT | 72 h | 2.97 µM |
| COc1cc(OC)cc(C(=O)c2cc3c(-c4ccccc4)c(O)ccc3o2)c1 | – | – | 15 µM |
| COc1cc(C(=O)Nc2cc(OCCN3CCCC3)c3ccccc3n2)nc(C(=O)Nc2cc(OCCN3CCCC3)c3ccccc3n2)c1 | ATP luminescence | 72 h | 3.9 µM |
